The source made the active and inactive calls. The calls are words filed in the database; no cut-off is given here.
Columns and labels:
MCF7 = experiment: Antiproliferative activity against human MCF7 cells assessed as cell growth inhibition incubated for 96 hrs by MTT assay; assay type: functional
[1] = target: T1, Protein deacetylase HDAC6 (Homo sapiens, UniProt Q9UBN7); experiment: Inhibition of recombinant full length C-terminal FLAG-tagged human HDAC6 expressed in baculovirus infected Sf9 cells using Boc-Lys(Ac)-AMC as substrate preincubated for 15 mins followed by substrate addition and measured after 60 mins by fluorescence based assay
T1 sequence (Q9UBN7 whole entry): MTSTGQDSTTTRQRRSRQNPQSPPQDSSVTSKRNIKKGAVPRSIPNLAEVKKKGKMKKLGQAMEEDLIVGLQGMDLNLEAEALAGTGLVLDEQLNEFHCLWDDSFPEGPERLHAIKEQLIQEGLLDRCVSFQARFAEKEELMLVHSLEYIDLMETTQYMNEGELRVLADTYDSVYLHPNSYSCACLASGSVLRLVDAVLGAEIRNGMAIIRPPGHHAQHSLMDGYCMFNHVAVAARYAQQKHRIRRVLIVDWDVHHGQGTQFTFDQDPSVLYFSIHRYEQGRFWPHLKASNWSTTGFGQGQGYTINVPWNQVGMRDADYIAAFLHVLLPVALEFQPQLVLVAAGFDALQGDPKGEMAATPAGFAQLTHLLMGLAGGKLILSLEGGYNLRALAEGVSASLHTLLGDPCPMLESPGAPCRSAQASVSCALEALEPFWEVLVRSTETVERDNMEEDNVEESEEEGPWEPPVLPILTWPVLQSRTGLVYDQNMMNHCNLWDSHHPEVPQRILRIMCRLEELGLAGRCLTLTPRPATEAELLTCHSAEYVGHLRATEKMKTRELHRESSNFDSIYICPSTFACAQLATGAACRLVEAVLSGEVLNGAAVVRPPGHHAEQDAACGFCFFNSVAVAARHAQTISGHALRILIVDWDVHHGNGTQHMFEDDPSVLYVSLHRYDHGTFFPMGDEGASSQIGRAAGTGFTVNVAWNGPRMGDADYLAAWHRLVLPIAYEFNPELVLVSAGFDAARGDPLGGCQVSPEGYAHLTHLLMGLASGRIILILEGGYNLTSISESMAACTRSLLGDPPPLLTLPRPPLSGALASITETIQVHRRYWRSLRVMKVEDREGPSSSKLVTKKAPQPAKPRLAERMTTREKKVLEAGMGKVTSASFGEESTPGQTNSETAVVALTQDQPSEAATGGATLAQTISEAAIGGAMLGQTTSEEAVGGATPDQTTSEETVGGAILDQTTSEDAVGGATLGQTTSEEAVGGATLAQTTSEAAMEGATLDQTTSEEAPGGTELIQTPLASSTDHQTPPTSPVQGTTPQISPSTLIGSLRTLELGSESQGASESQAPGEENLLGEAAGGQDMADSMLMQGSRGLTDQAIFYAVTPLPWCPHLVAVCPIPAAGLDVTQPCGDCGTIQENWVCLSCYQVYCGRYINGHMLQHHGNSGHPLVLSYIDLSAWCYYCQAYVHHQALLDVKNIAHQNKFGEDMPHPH

[2] = Antitumor activity against mouse LL/2 cells inoculated in C57BL/6J mouse assessed as tumor growth inhibition at 100 mg/kg, ip administered for 12 days; assay type: functional, Lewis lung carcinoma; design: scale not given: the % may be the effect or the level left; settings: time 12 day
Histone deacetylase 2 [3] = target: T2, Histone deacetylase 2 (Homo sapiens, UniProt Q92769); experiment: Inhibition of recombinant full length C-terminal FLAG-tagged human HDAC2 expressed in baculovirus infected Sf9 cells using Boc-Lys(Ac)-AMC as substrate preincubated for 15 mins followed by substrate addition and measured after 60 mins by fluorescence based assay
T2 sequence (Q92769 whole entry): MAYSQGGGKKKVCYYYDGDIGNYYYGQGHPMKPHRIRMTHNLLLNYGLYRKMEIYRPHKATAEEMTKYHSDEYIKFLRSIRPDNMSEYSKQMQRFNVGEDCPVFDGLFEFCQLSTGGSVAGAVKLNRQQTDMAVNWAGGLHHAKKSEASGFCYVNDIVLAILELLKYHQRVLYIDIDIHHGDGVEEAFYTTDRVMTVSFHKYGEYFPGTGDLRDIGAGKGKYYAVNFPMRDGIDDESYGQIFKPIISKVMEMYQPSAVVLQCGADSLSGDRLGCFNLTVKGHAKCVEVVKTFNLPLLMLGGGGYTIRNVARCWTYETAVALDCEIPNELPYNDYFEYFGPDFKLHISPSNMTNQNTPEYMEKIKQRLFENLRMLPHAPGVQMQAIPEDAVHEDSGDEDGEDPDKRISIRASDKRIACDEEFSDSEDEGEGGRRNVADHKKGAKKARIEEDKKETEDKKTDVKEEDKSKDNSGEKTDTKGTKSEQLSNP

[4] = Antitumor activity against mouse LL/2 cells inoculated in C57BL/6J mouse assessed as reduction of tumor weight at 100 mg/kg, ip administered for 12 days and measured at day 14 (reference value: 1.2 +/- 0.3 g); assay type: functional, Lewis lung carcinoma; settings: time 12 day
Histone deacetylase 1 [5] = target: T3, Histone deacetylase 1 (Homo sapiens, UniProt Q13547); experiment: Inhibition of recombinant full length C-terminal FLAG/His-tagged human HDAC1 expressed in baculovirus infected Sf9 cells using Boc-Lys(Ac)-AMC as substrate preincubated for 15 mins followed by substrate addition and measured after 60 mins by fluorescence based assay
T3 sequence (Q13547 whole entry): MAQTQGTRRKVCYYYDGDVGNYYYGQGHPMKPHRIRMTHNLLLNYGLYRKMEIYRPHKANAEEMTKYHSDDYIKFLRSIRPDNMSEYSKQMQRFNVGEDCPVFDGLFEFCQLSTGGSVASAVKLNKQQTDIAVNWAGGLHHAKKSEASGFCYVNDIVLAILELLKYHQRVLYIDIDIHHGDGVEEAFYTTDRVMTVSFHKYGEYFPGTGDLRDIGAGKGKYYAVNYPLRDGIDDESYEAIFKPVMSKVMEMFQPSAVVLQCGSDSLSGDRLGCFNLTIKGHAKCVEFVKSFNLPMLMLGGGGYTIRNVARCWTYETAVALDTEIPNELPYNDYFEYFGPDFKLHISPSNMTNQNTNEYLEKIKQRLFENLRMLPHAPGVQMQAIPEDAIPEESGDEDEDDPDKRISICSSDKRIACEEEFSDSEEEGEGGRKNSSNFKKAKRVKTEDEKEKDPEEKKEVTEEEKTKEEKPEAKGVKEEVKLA

[6] = Toxicity in mouse LL/2 cells inoculated C57BL/6J mouse assessed as effect on body weight by measuring end body weight at 100 mg/kg, ip administered for 12 days and measured for every 2 days (reference value: 17.8 +/- 0.7 g); assay type: organism-based; settings: in vivo, 288 h, time 12 day
[7] = Antiproliferative activity against mouse LL/2 cells assessed as cell growth inhibition incubated for 96 hrs by MTT assay; assay type: functional, Lewis lung carcinoma
HCT-116 = experiment: Antiproliferative activity against human HCT-116 cells assessed as cell growth inhibition incubated for 96 hrs by MTT assay; assay type: functional
HL-60 [8] = experiment: Growth inhibition of human HL-60 cells after 72 hrs by trypan blue dye based assay; assay type: functional
Method in brief: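 HL-60 leukemia cells were exposed to compound for 72 h. Growth inhibition is reported as IG50 (half the growth inhibition concentration), as means plus SD of three independent experiments.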

A549 = experiment: Antiproliferative activity against human A549 cells assessed as cell growth inhibition incubated for 96 hrs by MTT assay; assay type: functional
[9] = target: Histone deacetylase 3/Nuclear receptor corepressor 2 (HDAC3/NCoR2) (Homo sapiens, UniProt O15379); experiment: Inhibition of C-terminal His-tagged recombinant human HDAC3 (1 to 428 residues)/N-terminal GST-tagged recombinant human NCoR2 (395 to 489 residues) co-expressed in baculovirus infected Sf9 cells using Boc-Lys(Ac)-AMC as substrate preincubated for 15 mins followed by substrate addition and measured after 60 mins by fluorescence based assay
Sequence of Histone deacetylase 3/Nuclear receptor corepressor 2 (HDAC3/NCoR2) (O15379 whole entry, the tested form may be a part): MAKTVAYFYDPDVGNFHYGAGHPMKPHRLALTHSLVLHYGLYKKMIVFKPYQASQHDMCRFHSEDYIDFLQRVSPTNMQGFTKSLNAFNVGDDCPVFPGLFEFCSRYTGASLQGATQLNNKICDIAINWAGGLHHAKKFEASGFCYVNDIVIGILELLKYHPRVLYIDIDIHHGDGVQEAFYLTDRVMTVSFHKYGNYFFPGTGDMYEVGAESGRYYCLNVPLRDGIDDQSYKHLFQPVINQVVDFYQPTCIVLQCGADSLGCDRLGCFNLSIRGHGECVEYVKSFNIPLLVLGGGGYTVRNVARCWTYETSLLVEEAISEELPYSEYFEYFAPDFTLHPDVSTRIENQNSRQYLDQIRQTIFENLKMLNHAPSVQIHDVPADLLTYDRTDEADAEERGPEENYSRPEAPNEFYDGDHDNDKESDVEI
Sequence of Histone deacetylase 3/Nuclear receptor corepressor 2 (HDAC3/NCoR2) (Q9Y618 whole entry, further chain, the tested form may be a part): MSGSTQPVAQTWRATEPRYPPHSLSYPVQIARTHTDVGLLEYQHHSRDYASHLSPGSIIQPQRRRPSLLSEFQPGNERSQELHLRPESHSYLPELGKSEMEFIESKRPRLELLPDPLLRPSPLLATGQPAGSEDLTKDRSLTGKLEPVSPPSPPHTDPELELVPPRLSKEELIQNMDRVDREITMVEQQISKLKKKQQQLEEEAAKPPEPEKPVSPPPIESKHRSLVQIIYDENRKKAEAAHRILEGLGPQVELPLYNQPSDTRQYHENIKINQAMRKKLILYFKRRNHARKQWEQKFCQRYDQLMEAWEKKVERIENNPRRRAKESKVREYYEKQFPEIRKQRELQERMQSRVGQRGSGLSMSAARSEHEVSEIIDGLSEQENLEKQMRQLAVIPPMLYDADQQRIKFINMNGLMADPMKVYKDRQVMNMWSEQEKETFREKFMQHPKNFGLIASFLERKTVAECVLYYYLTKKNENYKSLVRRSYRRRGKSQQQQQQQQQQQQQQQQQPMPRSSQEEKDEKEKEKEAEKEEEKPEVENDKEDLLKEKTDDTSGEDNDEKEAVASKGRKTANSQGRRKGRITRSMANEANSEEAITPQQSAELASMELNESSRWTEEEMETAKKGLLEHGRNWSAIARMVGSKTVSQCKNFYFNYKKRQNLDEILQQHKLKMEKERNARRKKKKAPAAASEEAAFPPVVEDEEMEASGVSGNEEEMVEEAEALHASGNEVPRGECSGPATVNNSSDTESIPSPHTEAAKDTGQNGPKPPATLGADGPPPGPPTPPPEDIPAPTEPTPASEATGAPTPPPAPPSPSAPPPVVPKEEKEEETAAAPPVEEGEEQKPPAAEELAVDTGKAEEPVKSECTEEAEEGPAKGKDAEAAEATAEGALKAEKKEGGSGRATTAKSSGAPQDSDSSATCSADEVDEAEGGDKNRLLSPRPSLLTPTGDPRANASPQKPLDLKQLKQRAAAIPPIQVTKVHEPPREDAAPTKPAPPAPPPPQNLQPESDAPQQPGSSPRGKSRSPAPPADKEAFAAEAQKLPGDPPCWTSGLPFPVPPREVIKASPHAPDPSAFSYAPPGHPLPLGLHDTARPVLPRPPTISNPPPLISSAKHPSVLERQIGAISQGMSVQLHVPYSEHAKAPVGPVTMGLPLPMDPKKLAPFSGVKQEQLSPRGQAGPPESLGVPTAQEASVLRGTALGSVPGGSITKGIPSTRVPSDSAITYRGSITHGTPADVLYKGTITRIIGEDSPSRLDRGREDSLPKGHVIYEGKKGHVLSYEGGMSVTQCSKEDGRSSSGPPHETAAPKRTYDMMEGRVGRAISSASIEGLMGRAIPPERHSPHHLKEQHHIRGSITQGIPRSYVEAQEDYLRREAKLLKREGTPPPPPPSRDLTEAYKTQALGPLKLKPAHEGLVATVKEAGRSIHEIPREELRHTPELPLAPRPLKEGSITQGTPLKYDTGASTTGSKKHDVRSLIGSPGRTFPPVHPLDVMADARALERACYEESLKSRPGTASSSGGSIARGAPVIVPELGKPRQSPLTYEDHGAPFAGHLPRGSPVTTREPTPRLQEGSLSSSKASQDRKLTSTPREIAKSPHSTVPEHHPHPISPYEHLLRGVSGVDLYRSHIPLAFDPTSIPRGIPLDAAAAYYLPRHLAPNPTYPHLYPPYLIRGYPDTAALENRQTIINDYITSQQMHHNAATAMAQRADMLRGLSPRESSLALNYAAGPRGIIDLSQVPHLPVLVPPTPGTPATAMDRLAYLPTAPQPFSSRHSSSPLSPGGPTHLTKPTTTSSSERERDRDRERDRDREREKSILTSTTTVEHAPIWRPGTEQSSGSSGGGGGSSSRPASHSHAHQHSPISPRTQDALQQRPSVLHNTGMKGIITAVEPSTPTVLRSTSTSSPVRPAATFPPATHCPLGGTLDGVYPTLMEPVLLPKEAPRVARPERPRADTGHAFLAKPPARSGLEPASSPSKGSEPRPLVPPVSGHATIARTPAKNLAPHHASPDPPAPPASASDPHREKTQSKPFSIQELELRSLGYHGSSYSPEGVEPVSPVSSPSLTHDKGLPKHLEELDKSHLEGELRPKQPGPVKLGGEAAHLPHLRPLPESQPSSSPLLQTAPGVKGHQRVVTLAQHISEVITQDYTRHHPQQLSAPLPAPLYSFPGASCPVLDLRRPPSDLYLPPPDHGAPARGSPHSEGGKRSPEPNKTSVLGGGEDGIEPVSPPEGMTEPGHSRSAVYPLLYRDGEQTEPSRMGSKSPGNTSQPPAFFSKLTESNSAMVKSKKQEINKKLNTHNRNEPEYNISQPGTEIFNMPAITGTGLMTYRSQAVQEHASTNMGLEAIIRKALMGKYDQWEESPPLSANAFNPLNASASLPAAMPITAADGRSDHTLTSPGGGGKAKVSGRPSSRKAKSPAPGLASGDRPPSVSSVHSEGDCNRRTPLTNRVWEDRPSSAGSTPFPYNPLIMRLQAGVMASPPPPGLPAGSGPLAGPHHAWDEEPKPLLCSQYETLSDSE

[10] = Toxicity in mouse LL/2 cells inoculated C57BL/6J mouse assessed as effect on body weight by measuring initial body weight at 100 mg/kg, ip administered for 12 days and measured for every 2 days (reference value: 18.6 +/- 0.8 g); assay type: organism-based; settings: in vivo, 288 h, time 12 day
HL-60 [11] = experiment: Induction of apoptosis in human HL-60 cells assessed as viable cells at 20 uM incubated for 24 hrs by propidium iodide and annexin-V FITC staining based FACS analysis (reference value: 96.3 %); assay type: functional; settings: read-out: Activity
HL-60 [12] = experiment: Induction of apoptosis in human HL-60 cells assessed as necrotic cells at 40 uM incubated for 24 hrs by propidium iodide and annexin-V FITC staining based FACS analysis (reference value: 0.1 %); assay type: functional
HL-60 [13] = experiment: Induction of apoptosis in human HL-60 cells assessed as late apoptotic cells at 20 uM incubated for 24 hrs by propidium iodide and annexin-V FITC staining based FACS analysis (reference value: 1.7 %); assay type: functional
HL-60 [14] = experiment: Induction of apoptosis in human HL-60 cells assessed as viable cells at 40 uM incubated for 24 hrs by propidium iodide and annexin-V FITC staining based FACS analysis (reference value: 96.3 %); assay type: functional; settings: read-out: Activity
HL-60 [15] = experiment: Induction of apoptosis in human HL-60 cells assessed as necrotic cells at 20 uM incubated for 24 hrs by propidium iodide and annexin-V FITC staining based FACS analysis (reference value: 0.1 %); assay type: functional
HL-60 [16] = experiment: Induction of apoptosis in human HL-60 cells assessed as cleavage of caspase-9 at 20 uM after 24 hrs Western blot analysis; assay type: functional, cell-based
Method in brief: (§1)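 HL-60 cells were treated for 24 h at the indicated concentrations, then analysed by Western blot. Blots were probed for cleavage of PARP and caspase-3, -8 and -9. Ac-H3, Ac-α-tubulin and β-actin were also detected, with β-actin as the loading reference.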

Histone deacetylase 2 [17] = target: T2, Histone deacetylase 2; experiment: Inhibition of HDAC2 in human HL-60 cells assessed as increase in Ac-H3 level at 2 uM incubated for 24 hrs by Western blot analysis; assay type: cell-based
Method in brief: (§2)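 Compound given to HL-60 cells for 24 h at the stated concentrations, then lysed. Acetyl-histone H3 and acetyl-α-tubulin levels were read by Western blot, with total H3, α-tubulin or β-actin as references.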

Histone deacetylase 1 [18] = target: T3, Histone deacetylase 1; experiment: Inhibition of HDAC1 in human HL-60 cells assessed as increase in Ac-H3 level at 2 uM incubated for 24 hrs by Western blot analysis; assay type: cell-based; method in brief: as §2
HL-60 [19] = experiment: Induction of apoptosis in human HL-60 cells assessed as late apoptotic cells at 40 uM incubated for 24 hrs by propidium iodide and annexin-V FITC staining based FACS analysis (reference value: 1.7 %); assay type: functional
HL-60 [20] = experiment: Induction of apoptosis in human HL-60 cells assessed as cleavage of caspase-8 at 20 uM after 24 hrs Western blot analysis; assay type: functional, cell-based; method in brief: as §1
HL-60 [21] = experiment: Induction of apoptosis in human HL-60 cells assessed as cleavage of caspase-3 at 20 uM after 24 hrs Western blot analysis; assay type: functional, cell-based; method in brief: as §1
HL-60 [22] = experiment: Induction of apoptosis in human HL-60 cells assessed as early apoptotic cells at 20 uM incubated for 24 hrs by propidium iodide and annexin-V FITC staining based FACS analysis (reference value: 2.0 %); assay type: functional
[23] = target: Histone deacetylase 3 (Homo sapiens) (UniProt O15379); experiment: Inhibition of HDAC3 in human HL-60 cells assessed as increase in Ac-H3 level at 20 uM incubated for 24 hrs by Western blot analysis; assay type: cell-based; method in brief: as §2
Sequence of Histone deacetylase 3 (Homo sapiens) (O15379 whole entry): as the sequence (O15379 whole entry, the tested form may be a part) above

HL-60 [24] = experiment: Induction of apoptosis in human HL-60 cells assessed as cleavage of PARP at 20 uM after 24 hrs Western blot analysis; assay type: functional, cell-based; method in brief: as §1
HL-60 [25] = experiment: Induction of apoptosis in human HL-60 cells assessed as early apoptotic cells at 40 uM incubated for 24 hrs by propidium iodide and annexin-V FITC staining based FACS analysis (reference value: 2.0 %); assay type: functional
[26] = target: T4, Protein deacetylase HDAC6 (Homo sapiens) (UniProt Q9UBN7); experiment: Inhibition of HDAC6 in human HL-60 cells assessed as increase in acetylated alpha tubulin level at 0.5 uM after 24 hrs by Western blot analysis; assay type: cell-based; method in brief: as §2
T4 sequence (whole entry): T1 sequence (Q9UBN7 whole entry)

HL-60 [27] = experiment: Induction of apoptosis in human HL-60 cells assessed as necrotic cells at 2 uM incubated for 24 hrs by propidium iodide and annexin-V FITC staining based FACS analysis (reference value: 0.3 %); assay type: functional
HL-60 [28] = experiment: Induction of apoptosis in human HL-60 cells assessed as late apoptotic cells at 2 uM incubated for 24 hrs by propidium iodide and annexin-V FITC staining based FACS analysis (reference value: 4.8 %); assay type: functional
HL-60 [29] = experiment: Induction of apoptosis in human HL-60 cells assessed as early apoptotic cells at 2 uM incubated for 24 hrs by propidium iodide and annexin-V FITC staining based FACS analysis (reference value: 2.8 %); assay type: functional

SMILES | IG50 (MCF7) [µM] | IC50 [1] [nM] | IC50 (Histone deacetylase 2 [3]) [nM] | IC50 (Histone deacetylase 1 [5]) [nM] | IG50 [7] [µM] | IG50 (HCT-116) [µM] | IG50 (HL-60 [8]) [µM] | IG50 (A549) [µM] | IC50 [9] [nM] | viability at 20 µM (HL-60 [11]) [%] | Activity (HL-60 [12]) [%] | Activity (HL-60 [13]) [%] | viability at 40 µM (HL-60 [14]) [%] | Activity (HL-60 [15]) [%] | Activity (HL-60 [16]) | inhibition (Histone deacetylase 2 [17]) | inhibition (Histone deacetylase 1 [18]) | Activity (HL-60 [19]) [%] | Activity (HL-60 [22]) [%] | Activity (HL-60 [25]) [%] | also measured
Nc1ccccc1NC(=O)CCCCCCCNC(=O)/C(Cc1ccc(O)c(Br)c1)=N/O | 17.9 | > 1000 | > 1000 | > 1000 | 12.2 | 11.9 | 5.2 | 26 | 170 |  |  |  |  |  |  |  |  |  |  |  | Activity [2]: 36.5%; Activity [4]: 0.8 g; Activity [6]: 18.5 g; Activity [10]: 18.6 g
Nc1ccccc1NC(=O)CCCCCNC(=O)/C(Cc1ccc(O)c(Br)c1)=N/O |  | > 1000 | > 1000 | > 1000 |  |  | 14.3 |  | 180 | 95.6 | 0.4 | 2.8 | 85.7 | 0.1 | inactive | inactive | inactive | 10.2 | 1.5 | 3.8 | Activity (HL-60 [20]): inactive; Activity (HL-60 [21]): inactive; inhibition [23]: Active; Activity (HL-60 [24]): inactive
Nc1ccccc1NC(=O)CCCCCCNC(=O)/C(Cc1ccc(O)c(Br)c1)=N/O |  | > 1000 | > 1000 | > 1000 |  |  | 14 |  | 130 | 94.2 | 0.6 | 4 | 87.9 | 0.1 | inactive | inactive | inactive | 8.4 | 1.7 | 3.1 | Activity (HL-60 [20]): inactive; Activity (HL-60 [21]): inactive; inhibition [23]: Active; Activity (HL-60 [24]): inactive
O=C(CCCCCCC(=O)Nc1ccc([C@H]2O[C@@H](CSc3nc(-c4ccccc4)c(-c4ccccc4)o3)C[C@@H](c3ccc(CO)cc3)O2)cc1)NO [TUBACIN] |  |  |  |  |  |  |  |  |  |  |  |  |  |  |  |  |  |  |  |  | inhibition [26]: Active; Activity (HL-60 [27]): 0.8%; Activity (HL-60 [28]): 8.8%; Activity (HL-60 [29]): 3.9%
Nc1cc(F)ccc1NC(=O)/C=C/c1cnn(C/C=C/c2ccccc2)c1 | 30 |  |  |  | 10.8 | 22 | 6.1 | 28.3 |  | 89.3 | 2.9 | 7.2 | 75.1 | 0.5 |  |  | inactive | 17.2 | 3 | 4.8 | 
